Results reported in ChEMBL document CHEMBL2331099, “Design, synthesis and aromatase inhibitory activities of novel indole-imidazole derivatives” (Bioorg Med Chem Lett, 2013).

Experiments:
Aromatase [1] = target: T1, Aromatase (Homo sapiens, UniProt P11511); test: Ratio of letrozole IC50 to compound IC50 for human placental microsome aromatase
T1 sequence (P11511 whole entry): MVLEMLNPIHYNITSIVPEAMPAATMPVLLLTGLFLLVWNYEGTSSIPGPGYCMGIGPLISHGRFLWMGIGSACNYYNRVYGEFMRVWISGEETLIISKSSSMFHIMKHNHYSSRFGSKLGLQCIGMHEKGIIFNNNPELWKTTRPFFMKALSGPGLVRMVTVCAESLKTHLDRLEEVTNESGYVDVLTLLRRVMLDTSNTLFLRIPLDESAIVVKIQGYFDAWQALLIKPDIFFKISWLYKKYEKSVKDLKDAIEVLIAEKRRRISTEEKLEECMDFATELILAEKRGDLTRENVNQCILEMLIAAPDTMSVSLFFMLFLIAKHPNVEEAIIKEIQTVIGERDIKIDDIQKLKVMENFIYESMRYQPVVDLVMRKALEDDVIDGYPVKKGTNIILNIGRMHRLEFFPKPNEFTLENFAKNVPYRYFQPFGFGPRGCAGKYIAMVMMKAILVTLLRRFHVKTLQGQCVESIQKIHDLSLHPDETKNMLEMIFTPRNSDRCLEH
Procedure, shortened: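 Both IC50s come from the human placental microsome aromatase assay with estrone measured by ELISA. Each IC50 is the mean of at least three experiments, each run in triplicate.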

Aromatase [2] = target: T1, Aromatase; test: Inhibition of human placental microsome aromatase after 30 mins by ELISA
Procedure, shortened: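 Aromatase (P450 arom) source: human placental microsomes. Activity read as estrone formed, quantified by a commercial estrone enzyme immunoassay (ELISA). Values are means of at least three experiments, each run in triplicate.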

Row | SMILES | Ratio IC50 (Aromatase [1]) | IC50 (Aromatase [2]) [nM]
1 | COc1ccc2cc(Cn3ccnc3)n(-c3ccc(F)cc3)c2c1 | 0.3378 | 48.9
2 | COc1ccc(-n2c(Cn3ccnc3)cc3ccc(Cl)cc32)cc1 | 0.0813 | 203
3 | COc1ccc(-n2c(Cn3ccnc3)cc3ccccc32)cc1 | 0.2137 | 77.4
4 | Cc1ccc2cc(Cn3ccnc3)n(-c3ccccc3)c2c1 | 0.7728 | 21.4
5 | COc1ccc(-n2c(Cn3ccnc3)cc3ccc(C)cc32)cc1 | 0.1192 | 139
6 | Cc1ccc2cc(Cn3ccnc3)n(-c3ccc(C#N)cc3)c2c1 | 0.612 | 27
